Test results from the RNAGym collection of RNA variant scans (doi:10.1126/science.aae0568).
This sample holds only a part of the variants without activity.

B1: tRNA (parent)
chain: GUUCCGUUGGCGUAAUGGUAACGCGUCUCCCUCCUAAGGAGAAGACUGCGGGUUCGAGUCCCGUACGGAACG

Variants of: B1
Assay: yeast fitness relative to wild type (ratio to wild type); higher = fitter; tRNA-Arg(CCU), competitive growth, 37 C, YPD
Summary of the method: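 For this measurement, the tRNA-Arg(CCU) gene was varied by chemical synthesis at a 3% per-site mutation rate across 69 sites, and each variant was placed at the native genomic locus in Saccharomyces cerevisiae. The pooled strains went through a 24-hour competition in YPD at 37°C in six parallel replicates, with amplicons from start and end populations read by 100-nucleotide paired-end sequencing. Darwinian fitness relative to wild type followed from the change in each genotype's frequency. Genotypes needed ≥ 100 starting reads, and estimates < 0.5 were set to 0.5.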

Compared with G17C U19A C49G, G17C C29G A37C U64C is higher in yeast fitness: 0.517 for the first, 0.771 for the second.

Going from G18A U19A C27U to G18A C24U U47G, the yeast fitness falls from 0.707 to ≤ 0.5.

First: G18A C49U U54C
Second: G17U C29G
The yeast fitness of the first is lower: 0.539 for the first, 0.544 for the second.

Compared with G17C U26C C46U A65U, G17C G58C is lower in yeast fitness: 0.558 for the first, 0.528 for the second.

G18A C55U and G18A C55G are the same in yeast fitness: 0.554 for the first, 0.554 for the second.

G17C C24G G63C and G18A G25C A43U A69C cannot be ordered by yeast fitness: ≤ 0.5 for the first, ≤ 0.5 for the second.

G17C C30G C33G and G18A G50C G56C cannot be ordered by yeast fitness: ≤ 0.5 for the first, ≤ 0.5 for the second.

Compared with G17C C24G U28A C30U C49U A65U A69C, G18A C24A is higher in yeast fitness: ≤ 0.5 for the first, 0.564 for the second.

Going from G17C G50A to G18C C27G G48A C66G G67A, the yeast fitness falls from 0.616 to ≤ 0.5.

G17C U26G G39C A40U and G18C G41C A43C C55U cannot be ordered by yeast fitness: ≤ 0.5 for the first, ≤ 0.5 for the second.

Compared with G17C C31A C60A A65U, G17C G25A U32A A43G A57U is higher in yeast fitness: 0.532 for the first, 0.546 for the second.

Compared with G17C U35A, G18A A40G is higher in yeast fitness: ≤ 0.5 for the first, 0.74 for the second.

Compared with G18A A57G G58C, G18C A21G G67A is lower in yeast fitness: 0.63 for the first, ≤ 0.5 for the second.

First: G18A C30U C55A
Second: G18A C30G
The yeast fitness of the first is higher: 0.592 for the first, ≤ 0.5 for the second.

G18A C30A U32A U35G and G17C C34A A42U A43C cannot be ordered by yeast fitness: ≤ 0.5 for the first, ≤ 0.5 for the second.

Going from G17C U28C C55A C60A to G18A A40U A42U A65C, the yeast fitness rises from ≤ 0.5 to 0.534.

Going from G17C U19A A36C A37U C60G G67C to G17C C27U C61A, the yeast fitness rises from ≤ 0.5 to 0.537.

Compared with G17C G25C G50A U59C G68A, G18A G25C A43U is higher in yeast fitness: ≤ 0.5 for the first, 0.6 for the second.

First: G18A A40C U47G A65C
Second: G18A A20G U35C G58A C60G
The yeast fitness of the first is lower: ≤ 0.5 for the first, 0.558 for the second.

Compared with G17C U47C, G17C C33U A37C is lower in yeast fitness: 0.711 for the first, ≤ 0.5 for the second.

Going from G18A C33U C46G to G18C A40G A42G C66G, the yeast fitness falls from 0.634 to ≤ 0.5.

G18A C62G G68C and G18A C62G G68U cannot be ordered by yeast fitness: ≤ 0.5 for the first, ≤ 0.5 for the second.

G17C C29G A43G and G17C C55A cannot be ordered by yeast fitness: ≤ 0.5 for the first, ≤ 0.5 for the second.

First: G17C C55U
Second: G17C C55G
The yeast fitness of the first is lower: 0.598 for the first, 0.616 for the second.

First: G18A C22U
Second: G18A A20U C22U U28A C33U G44C
The yeast fitness of the first is higher: 0.636 for the first, 0.524 for the second.

Compared with G18A U32G A69G, G18A C31G A70U is higher in yeast fitness: ≤ 0.5 for the first, 0.687 for the second.

Compared with G17C G63C, G17C C24G C34U is higher in yeast fitness: ≤ 0.5 for the first, 0.527 for the second.

Compared with G18C C66U, G17C U32A C46A A69U is lower in yeast fitness: 0.59 for the first, ≤ 0.5 for the second.

First: G18C A45U
Second: G17C G23A G25C C29G A36U G39A C46U C55U
The yeast fitness of the first is higher: 0.549 for the first, ≤ 0.5 for the second.

Compared with G18A C27U C31A, G17U A40U A42U C49G G51A C66A G68C is higher in yeast fitness: ≤ 0.5 for the first, 0.536 for the second.

Going from G17C G18C G63C U64C to G18C G25C, the yeast fitness rises from ≤ 0.5 to 0.677.

G18A A21C C30U C34A and G18C A37C C49G A70G cannot be ordered by yeast fitness: ≤ 0.5 for the first, ≤ 0.5 for the second.

Going from G17C C33G U59G A69U to G17U U19G A37G C66U A69U, the yeast fitness falls from 0.665 to 0.561.

First: G18A C46U G50U C60G A70G
Second: G18C C30U A45U
The yeast fitness of the first is lower: ≤ 0.5 for the first, 0.549 for the second.

G18A C27U A37G A70C and G18A C31G C34A U47C cannot be ordered by yeast fitness: ≤ 0.5 for the first, ≤ 0.5 for the second.

First: G18A G50C C55G C62A
Second: G17C U54C
The yeast fitness of the first is higher: 0.561 for the first, 0.536 for the second.

First: G17C C24U A36G
Second: G18C C29U A43G C49A
The yeast fitness of the first is higher: 0.607 for the first, ≤ 0.5 for the second.

G18A A20G U26G G50C G63C and G18C C22A C29U A45C A69U cannot be ordered by yeast fitness: ≤ 0.5 for the first, ≤ 0.5 for the second.

Compared with G17C G25C U26A C29G A36U G39A C46U C55U, G18A C62U U64A is higher in yeast fitness: ≤ 0.5 for the first, 0.517 for the second.

First: G17C C29A A57U
Second: G18A A43C C66G
The yeast fitness of the first is lower: ≤ 0.5 for the first, 0.505 for the second.

G17C U28A C34G G38A U59A and G17C C30G C49U A57C C61G cannot be ordered by yeast fitness: ≤ 0.5 for the first, ≤ 0.5 for the second.

Going from G18C G23C G48A to G18A A43U, the yeast fitness rises from ≤ 0.5 to 0.637.

G18C C31G A42G G67A and G17C C33G G48U cannot be ordered by yeast fitness: ≤ 0.5 for the first, ≤ 0.5 for the second.

G17C G39A G52A and G17C G51A G63C A69U cannot be ordered by yeast fitness: ≤ 0.5 for the first, ≤ 0.5 for the second.

First: G18C A21G G23A A43C
Second: G18A A43G A65C
The yeast fitness of the first is lower: ≤ 0.5 for the first, 0.595 for the second.

G18A U19C C27G C61A U64G C66U and G18C C24A A57C C66U A69C cannot be ordered by yeast fitness: ≤ 0.5 for the first, ≤ 0.5 for the second.

Compared with G18A C31U G41A, G18A C22A A37C G41C C55G U64A is lower in yeast fitness: 0.647 for the first, ≤ 0.5 for the second.

Compared with G18A G25C C30G G41U A57U, G18A A45C C49U is higher in yeast fitness: ≤ 0.5 for the first, 0.667 for the second.

G18C C30G C46U G48A U54G and G17C G18C A20G C30A G50A A69C cannot be ordered by yeast fitness: ≤ 0.5 for the first, ≤ 0.5 for the second.

First: G17C C24A U47A
Second: G18A C49U
The yeast fitness of the first is lower: ≤ 0.5 for the first, 0.892 for the second.

Going from G18A C30U A40G C46U to G17C C33A C55A, the yeast fitness rises from ≤ 0.5 to 0.672.

Going from G17C C30G C60G G63A A65U C66U to G18A G25C A43U U59A G63A, the yeast fitness falls from 0.549 to ≤ 0.5.

First: G18A G48A A57C U59C
Second: G18C A69U
The yeast fitness of the first is lower: ≤ 0.5 for the first, 0.695 for the second.

First: G17C U32C A42U
Second: G18A A20C C34U A36U G39C
The yeast fitness of the first is higher: 0.559 for the first, 0.539 for the second.

Compared with G18C C33G C49A C55U, G17C G18C C30G U53A U64G is lower in yeast fitness: 0.517 for the first, ≤ 0.5 for the second.

First: G18C C55G
Second: G18C C55U
The yeast fitness of the first is higher: 0.585 for the first, 0.532 for the second.

First: G17C C34U
Second: G18A C46U C49U U59C G68A
The yeast fitness of the first is higher: 0.529 for the first, ≤ 0.5 for the second.

First: G18C A21G G56A
Second: G18A U35C U47C G50C
The yeast fitness of the first is higher: 0.575 for the first, ≤ 0.5 for the second.

Going from G18A U19A A70U to G17C C61U C62U C66A, the yeast fitness falls from 0.657 to 0.593.

Compared with G18A C22A U28C A40C, G18A A20U C62A A70C is higher in yeast fitness: ≤ 0.5 for the first, 0.552 for the second.

First: G18C A70C
Second: G18A G41C U54A G63A
The yeast fitness of the first is higher: 0.687 for the first, ≤ 0.5 for the second.

Compared with G18A A57U G58C, G18A U64C is higher in yeast fitness: ≤ 0.5 for the first, 0.66 for the second.

G18C A42C A43C C66G and G18A G41C A42G U54A cannot be ordered by yeast fitness: ≤ 0.5 for the first, ≤ 0.5 for the second.

Going from G18A U47A to G17C C31A, the yeast fitness falls from 0.824 to 0.551.

First: G18C C33A U54A C62A
Second: G18A A69C
The yeast fitness of the first is lower: 0.577 for the first, 0.926 for the second.

First: G18A A20G A69U
Second: G18C A40C C49G G63A
The yeast fitness of the first is lower: 0.542 for the first, 0.553 for the second.

Going from G18A C27A to G17C G18C, the yeast fitness falls from 0.726 to 0.576.

Compared with G18A C31A, G18C C22G C31U U59A G63A is lower in yeast fitness: 0.554 for the first, ≤ 0.5 for the second.

G17C U53A G56A A57C A65C and G18C A21C C27U A37U cannot be ordered by yeast fitness: ≤ 0.5 for the first, ≤ 0.5 for the second.

First: G17C C49U G63C
Second: G18A G44C A65U
The yeast fitness of the first is lower: ≤ 0.5 for the first, 0.537 for the second.

G18C C29G A36C G44C G50A C66A and G18C A40C C49G cannot be ordered by yeast fitness: ≤ 0.5 for the first, ≤ 0.5 for the second.

G18C G23A G25C A37G A43C and G17C C24U G41A cannot be ordered by yeast fitness: ≤ 0.5 for the first, ≤ 0.5 for the second.

G18C C27U G38A G39C U64C and G18C C27U C55G A65G G68C cannot be ordered by yeast fitness: ≤ 0.5 for the first, ≤ 0.5 for the second.

G18C C22A U32C A45C C46U A65C and G18C A20G C30A cannot be ordered by yeast fitness: ≤ 0.5 for the first, ≤ 0.5 for the second.

Compared with G18C A37U A40U U64C G67A, G18C A40G is higher in yeast fitness: ≤ 0.5 for the first, 0.64 for the second.

G18C C24G U35C G50C C55G and G18A G68C A69U cannot be ordered by yeast fitness: ≤ 0.5 for the first, ≤ 0.5 for the second.

Going from G18A G25C C30G G41U C55G to G18C C22U G56C, the yeast fitness rises from ≤ 0.5 to 0.542.

G18A C30U U47G and G18C C60U G67A cannot be ordered by yeast fitness: ≤ 0.5 for the first, ≤ 0.5 for the second.

First: G17C G41A G56C
Second: G18C A45C G52A A65C
The yeast fitness of the first is higher: 0.619 for the first, ≤ 0.5 for the second.

G18C C27U C61A and G18A C34U C60U cannot be ordered by yeast fitness: ≤ 0.5 for the first, ≤ 0.5 for the second.

First: G18A A21C G39A C55U C60G A69U
Second: G17C U19A C24G U26A C34U
The yeast fitness of the first is higher: 0.523 for the first, ≤ 0.5 for the second.

G18A C29U C31A C66U and G18C C24G A36C G38C G58C cannot be ordered by yeast fitness: ≤ 0.5 for the first, ≤ 0.5 for the second.

G17C G18C U19G C24G and G18A C33U A57G cannot be ordered by yeast fitness: ≤ 0.5 for the first, ≤ 0.5 for the second.

Variant G17C G23U U28A C31G has a yeast fitness of 0.655.
